Data set [1] is described as follows: ^68Ga-DOTA PET imaging of visceral blood flow. It is filed as in vivo, Yucatan mini-pigs. The following applies: for K1 (unidirectional transfer rate from blood to tissue): 1-tissue compartment model, mean±SEM. The essentials:
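Visceral perfusion was measured in anesthetized lean and obese Yucatan mini-pigs during the same session, after GLP-1r imaging. 68Ga-DOTA at 1.2 MBq/kg was given IV over 10 s, followed by a dynamic PET of 10 min in 46 frames. Arterial input came from an arteriovenous loop. Images were partial-volume corrected. K1 came from a one-tissue compartment fit. Mean±SEM, unpaired t-test.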

In data set [2] the target is T1, GLP-1r (Sus scrofa, UniProt A0ACM8QMX0).
T1 sequence (A0ACM8QMX0 24-463): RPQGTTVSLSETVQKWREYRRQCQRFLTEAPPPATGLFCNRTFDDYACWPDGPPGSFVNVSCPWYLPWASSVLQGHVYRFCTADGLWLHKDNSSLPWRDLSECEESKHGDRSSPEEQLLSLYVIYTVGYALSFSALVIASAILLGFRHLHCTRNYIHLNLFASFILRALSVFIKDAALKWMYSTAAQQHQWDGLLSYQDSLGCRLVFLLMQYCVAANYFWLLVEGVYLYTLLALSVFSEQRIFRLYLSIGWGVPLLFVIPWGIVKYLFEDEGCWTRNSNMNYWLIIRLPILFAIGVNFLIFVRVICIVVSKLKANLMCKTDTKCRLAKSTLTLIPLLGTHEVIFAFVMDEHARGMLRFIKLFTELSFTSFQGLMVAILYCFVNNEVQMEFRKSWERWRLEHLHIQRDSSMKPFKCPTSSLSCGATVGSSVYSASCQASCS
The data set is described as follows: GLP-1r PET imaging with compartmental kinetic analysis. It counts as in vivo, Yucatan mini-pigs. The settings on record: 2-tissue compartment model, mean±SEM. The method, boiled down: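 Adult Yucatan mini-pigs, lean or obese, anesthetized; a 68Ga-labeled GLP-1r agonist radiotracer at 0.2 MBq/kg was given IV over 30 s. A dynamic abdominal PET-CT scan ran for 60 min in 30 frames, either fasted or at euglycemic–hyperinsulinemic clamp plateau (insulin 120 mU kg−1 h−1, 20% glucose). Arterial input came from an external arteriovenous loop gamma detector. Vs came from a 2-tissue compartment fit. Mean±SEM, unpaired t-test.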

Turning to ^68Ga-DOTA, the “K1 (unidirectional transfer rate from blood to tissue)” value in data set [1] (duodenum, lean) is listed as 0.14±0.02 mL ccm^−1 min^−1; in data set [1] (pancreas, obese) it was 0.14±0.05 mL ccm^−1 min^−1; in data set [1] (subcutaneous fat, lean), 0.08±0.03 mL ccm^−1 min^−1; in data set [1] (subcutaneous fat, obese), 0.01±0.01 mL ccm^−1 min^−1; in data set [1] (visceral fat, lean) it was 0.02±0.01 mL ccm^−1 min^−1; in data set [1] (visceral fat, obese), 0.03±0.01 mL ccm^−1 min^−1. For the same substance, in data set [1] (pancreatic level, obese versus lean animals), the “reduction of K1 for the flow-coded images” value is “about 90%”.

Take [^68Ga]Ga-DO3A-VS-Cys40-exendin-4: the “GLP-1r binding potential (Vs, distribution volume of specific binding)” value stood at 3.02±0.20 mL/ccm in data set [2] (duodenum, lean, fasted); 2.62±0.17 mL/ccm in data set [2] (duodenum, lean, insulin (clamp plateau)); 2.87±0.29 mL/ccm in data set [2] (duodenum, obese, fasted); 2.88±0.25 mL/ccm in data set [2] (duodenum, obese, insulin (clamp plateau)); 1.49±0.47 mL/ccm in data set [2] (pancreas, obese, fasted); 0.13±0.02 mL/ccm in data set [2] (subcutaneous fat, lean, fasted). The “GLP-1r binding potential (Vs, distribution volume of specific binding)” value in data set [2] (subcutaneous fat, obese, fasted) was 0.06±0.02 mL/ccm; in data set [2] (visceral fat, lean, fasted), 0.44±0.13 mL/ccm; in data set [2] (visceral fat, obese, fasted), 0.13±0.02 mL/ccm.

(Values after publication PMC7607594 (BMJ Open Diabetes Research & Care, 2020).)
